The subject of data set [1] is MDCK. In words: Cytotoxicity against dog MDCK cells assessed as alteration of cell morphology up to 100 uM by microscopic analysis. The class given is cell-based, Canis lupus familiaris. The essentials:
(§1)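 Uninfected host-cell cultures were exposed to compound and examined by microscopy. Cytotoxicity was expressed as the minimum cytotoxic concentration (MCC) causing a microscopically detectable alteration of normal cell morphology.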

A short description of data set [2]: Cytotoxicity against cat CRFK cells assessed as alteration of cell morphology up to 100 uM by microscopic analysis. The class given is cell-based, Felis catus. The gist of the method:
as §1

Data set [3] deals with Vero. Description: Cytotoxicity against african green monkey Vero cells assessed as alteration of cell morphology up to 100 uM by microscopic analysis. The class given is cell-based. The following applies: chlorocebus sabaeus. The gist of the method: as §1
In data set [4] the test system is HeLa. In words: Cytotoxicity against human HeLa cells assessed as alteration of cell morphology up to 100 uM by microscopic analysis. The class given is cell-based. The gist of the method: as §1
The subject of data set [5] is HEL. In words: Cytotoxicity against human HEL cells assessed as alteration of cell morphology up to 100 uM by microscopic analysis. The class given is cell-based. The gist of the method: as §1
The subject of data set [6] is Human immunodeficiency virus 2. Description: Antiviral activity against Human immunodeficiency virus 2 ROD infected in human CEM cells assessed as reduction of virus-induced giant cell formation at 250 uM after 4 to 5 days. The class given is functional, organism-based. To be noted: CCRF-CEM. The essentials: (§2)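 CEM cells at 3 × 10^5 cells/mL were infected with HIV at 100 CCID50 per mL in the presence of compound dilutions. They were held 4–5 days at 37 °C in humidified CO2. Syncytium (giant cell) formation was scored microscopically, and EC50 was taken as the concentration inhibiting giant cell formation by 50%.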

The test system of data set [7] is Human immunodeficiency virus 1. In words: Antiviral activity against Human immunodeficiency virus 1 3B infected in human CEM cells assessed as reduction of virus-induced giant cell formation at 250 uM after 4 to 5 days. The class given is functional, organism-based. To be noted: CCRF-CEM. The essentials:
as §2

Data set [8] concerns Feline coronavirus. Description: Antiviral activity against Feline coronavirus infected in cat CRFK cells assessed as reduction of virus-induced cytopathogenicity at 250 uM. The class given is functional, organism-based. (In general: Damage to the host cells serves as the signal in cytopathic effect assays.)
In data set [9] the test system is Felid alphaherpesvirus 1. In words: Antiviral activity against Feline herpes virus infected in cat CRFK cells assessed as reduction of virus-induced cytopathogenicity at 250 uM. The class given is functional, organism-based.
Data set [10] deals with Influenza B virus. In words: Antiviral activity against Influenza B virus infected in dog MDCK cells assessed as reduction of virus-induced cytopathogenicity at 250 uM. The class given is functional, organism-based. The gist of the method: (§3)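 Confluent cell monolayers were infected with 100 CCID50 of virus while exposed to varying compound concentrations. Cytopathicity was scored once it was complete in untreated infected controls. EC50 was taken as the concentration that reduced virus-induced cytopathogenicity by 50%.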

The test system of data set [11] is Influenza A virus. Description: Antiviral activity against Influenza A virus H3N2 infected in dog MDCK cells assessed as reduction of virus-induced cytopathogenicity at 250 uM. The class given is functional, organism-based. The essentials:
as §3

Data set [12] has as its system Influenza A virus. In words: Antiviral activity against Influenza A virus H1N1 infected in dog MDCK cells assessed as reduction of virus-induced cytopathogenicity at 250 uM. The class given is functional, organism-based. The essentials:
as §3

The test system of data set [13] is Punta Toro virus. Description: Antiviral activity against Punta Toro virus infected in african green monkey Vero cells assessed as reduction of virus-induced cytopathogenicity at 250 uM. The class given is functional, organism-based. The gist of the method: (§4)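 Confluent monolayers (HEL fibroblasts, Vero, or HeLa cells as listed) were infected with 100 CCID50 of virus in the presence of varying compound concentrations. Virus-induced cytopathicity or plaque formation was scored once cytopathicity was complete in untreated infected controls. EC50 was taken as the concentration reducing cytopathogenicity or plaque formation by 50%.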

The test system of data set [14] is Sindbis virus. Description: Antiviral activity against Sindbis virus infected in african green monkey Vero cells assessed as reduction of virus-induced cytopathogenicity at 250 uM. The class given is functional, organism-based. The essentials:
as §4

In data set [15] the test system is Coxsackievirus B4. Description: Antiviral activity against Coxsackievirus B4 infected in african green monkey Vero cells assessed as reduction of virus-induced cytopathogenicity at 250 uM. The class given is functional, organism-based. The gist of the method: as §4
In data set [16] the test system is Mammalian orthoreovirus 1. In words: Antiviral activity against Reovirus 1 infected in african green monkey Vero cells assessed as reduction of virus-induced cytopathogenicity at 250 uM. The class given is functional, organism-based. The gist of the method:
as §4

Data set [17] has as its system Human respirovirus 3. In words: Antiviral activity against Parainfluenza virus 3 infected in african green monkey Vero cells assessed as reduction of virus-induced cytopathogenicity at 250 uM. The class given is functional, organism-based. The essentials:
as §4

Data set [18] has as its system Respiratory syncytial virus. Description: Antiviral activity against Respiratory syncytial virus long infected in human HeLa cells assessed as reduction of virus-induced cytopathogenicity at 250 uM. The class given is functional, organism-based. The essentials:
as §4

Data set [19] deals with Vesicular stomatitis virus. Description: Antiviral activity against Vesicular stomatitis virus infected in human HeLa cells assessed as reduction of virus-induced cytopathogenicity at 250 uM. The class given is functional, organism-based. The gist of the method:
as §3

For data set [20], the system named is Human alphaherpesvirus 1. Description: Antiviral activity against thymidine kinase-deficient, ACV-resistant Herpes simplex virus 1 KOS infected in human HEL cells assessed as reduction of virus-induced cytopathogenicity at 250 uM. The class given is functional, organism-based. The gist of the method: as §3
The subject of data set [21] is Vesicular stomatitis virus. Description: Antiviral activity against Vesicular stomatitis virus infected in human HEL cells assessed as reduction of virus-induced cytopathogenicity at 250 uM. The class given is functional, organism-based. The essentials: as §3
In data set [22] the test system is Human alphaherpesvirus 2. In words: Antiviral activity against Herpes simplex virus 2 G infected in human HEL cells assessed as reduction of virus-induced cytopathogenicity at 250 uM. The class given is functional, organism-based. The following applies: strain G. The essentials:
as §4

Data set [23] concerns Human alphaherpesvirus 1. Description: Antiviral activity against Herpes simplex virus 1 KOS infected in human HEL cells assessed as reduction of virus-induced cytopathogenicity at 250 uM. The class given is functional, organism-based. The gist of the method:
as §4

Activity calls are given as the source filed them. No rule for the calls is given here.

The source of these data is ChEMBL document CHEMBL2331506, “Design, synthesis, antiviral and cytostatic evaluation of novel isoxazolidine nucleotide analogues with a carbamoyl linker” (Bioorg Med Chem, 2013).

With `CCOP(=O)(OCC)[C@H]1C[C@H](C(=O)Nc2cccc(Cl)c2)ON1C` (mixture of isomers), the Activity entry in data set [1], in [2], in data set [3], in data set [4] and in [5] was “Non-toxic” each time. For the same compound, the inhibition result in [6], in [7], in data set [8], in [9], in [10] and in [11] was “inactive” in each case. For the same compound, the inhibition entry in [12], in [13], in data set [14], in [15], in [16] and in data set [17] was “inactive” throughout. Moreover, the inhibition result in data set [18], in data set [19], in data set [20], in data set [21], in [22] and in data set [23] was “inactive” in each case.

Turning to `CCOP(=O)(OCC)[C@@H]1C[C@@H](C(=O)Nc2ccccc2Cl)ON1C` (racemic), the Activity entry in [1], in [2], in data set [3], in data set [4] and in data set [5] was “Non-toxic” throughout. Further, the inhibition result in data set [6], in data set [7], in data set [8], in data set [9], in [10] and in [11] was “inactive” each time. Moreover, the inhibition result in data set [12], in data set [13], in [14], in data set [15], in data set [16] and in data set [17] was “inactive” in each case. Further, the inhibition entry in [18], in [19], in data set [20], in data set [21], in [22] and in [23] was “inactive” each time.

On to `CCOP(=O)(OCC)[C@H]1C[C@H](C(=O)Nc2cc(OC)c(OC)cc2C#N)ON1C` (mixture of isomers), for which the Activity result in data set [1], in data set [2], in data set [3], in data set [4] and in data set [5] was “Non-toxic” each time. In addition, the inhibition entry in data set [6], in data set [7], in [8], in data set [9], in [10] and in data set [11] was “inactive” in each case. For the same compound, the inhibition result in data set [12], in [13], in [14], in [15], in data set [16] and in data set [17] was “inactive” each time. For the same compound, the inhibition entry in [18], in data set [19], in data set [20], in data set [21], in data set [22] and in data set [23] was “inactive” each time.

As for `CCOP(=O)(OCC)[C@@H]1C[C@H](C(=O)Nc2cc(OC)c(OC)c(OC)c2)ON1C` (racemic), the Activity entry in data set [1], in data set [2], in data set [3], in data set [4] and in data set [5] was “Non-toxic” in each case. Besides, the inhibition result in data set [6], in data set [7], in data set [8], in data set [9], in [10] and in data set [11] was “inactive” each time. The inhibition entry in data set [12], in data set [13], in data set [14], in [15], in data set [16] and in data set [17] was “inactive” each time. Also, the inhibition result in data set [18], in [19], in data set [20], in data set [21], in data set [22] and in data set [23] was “inactive” in each case.

As for `CCOP(=O)(OCC)[C@H]1C[C@H](C(=O)Nc2cc(OC)c(OC)c(OC)c2)ON1C` (mixture of isomers), the Activity entry in data set [1], in data set [2], in data set [3], in data set [4] and in [5] was “Non-toxic” each time. Moreover, the inhibition entry in data set [6], in data set [7], in data set [8], in data set [9], in [10] and in data set [11] was “inactive” throughout. Moreover, the inhibition entry in data set [12], in data set [13], in [14], in [15], in data set [16] and in [17] was “inactive” throughout. In addition, the inhibition entry in data set [18], in data set [19], in data set [20], in [21], in data set [22] and in data set [23] was “inactive” each time.

As for `CCOP(=O)(OCC)[C@@H]1C[C@H](C(=O)Nc2ccccc2Cl)ON1C` (mixture of isomers), the Activity entry in data set [1], in data set [2], in data set [3], in data set [4] and in data set [5] was “Non-toxic” throughout. Also, the inhibition entry in data set [6], in data set [7], in data set [8], in data set [9], in data set [10] and in data set [11] was “inactive” in each case. Moreover, the inhibition result in data set [12], in [13], in data set [14], in data set [15], in [16] and in [17] was “inactive” throughout. The inhibition entry in [18], in data set [19], in data set [20], in [21], in [22] and in data set [23] was “inactive” in each case.
